Article PMC6077846 (ChemMedChem, 2018)
Entries after “also recorded” stand apart in the source; their conditions may differ.

Assays:
[1] = PET imaging in wild type mice, baseline radioactivity uptake; format: in vivo; conditions: i.v. injection
Summary of the method: (§1)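 Mice under 1.5% isoflurane were given about 7.4 MBq of 11C-labelled test compound i.v. via a tail-vein catheter. Vehicle was ethanol/saline 1:9 with ascorbic acid and Tween. Dynamic microPET ran for 100 min and brain time-activity curves were plotted in SUV. Images were reconstructed by Fourier rebinning and 2D OSEM, with no attenuation or scatter correction.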

Lipophilicity = format: physicochemical; conditions: 1-octanol/sodium phosphate buffer, pH 7.4
Summary of the method: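 The 11C-labelled test compound was partitioned between 1-octanol and 0.15 M sodium phosphate buffer, pH 7.4. The aqueous phase left after extraction was analysed by radio-HPLC on C18 with MeOH:H2O:Et3N (92.5:7.5:0.1) at 4.0 mL/min. The result was decay-corrected and corrected for radioligand instability in the buffer.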

[2] = Distribution into cellular blood elements, rat blood; format: in vitro ADME; conditions: absence of autologous plasma
Summary of the method: (§2)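 Carbon-11 carboxyl-labelled test compound added to freshly drawn heparin-anticoagulated blood. Blood cells were tested with and without autologous plasma, and the fraction of radioactivity bound to cells was determined. Mean ± SD, n = 3.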

cPLA2α [3] = biological target: T1, cPLA2α (Mus musculus, UniProt P47713); assay: PET imaging in wild type mice with self-block pretreatment; format: in vivo; conditions: blocking agent 2 mg/kg i.v. 30 min before radioligand
T1 sequence (P47713 1-748): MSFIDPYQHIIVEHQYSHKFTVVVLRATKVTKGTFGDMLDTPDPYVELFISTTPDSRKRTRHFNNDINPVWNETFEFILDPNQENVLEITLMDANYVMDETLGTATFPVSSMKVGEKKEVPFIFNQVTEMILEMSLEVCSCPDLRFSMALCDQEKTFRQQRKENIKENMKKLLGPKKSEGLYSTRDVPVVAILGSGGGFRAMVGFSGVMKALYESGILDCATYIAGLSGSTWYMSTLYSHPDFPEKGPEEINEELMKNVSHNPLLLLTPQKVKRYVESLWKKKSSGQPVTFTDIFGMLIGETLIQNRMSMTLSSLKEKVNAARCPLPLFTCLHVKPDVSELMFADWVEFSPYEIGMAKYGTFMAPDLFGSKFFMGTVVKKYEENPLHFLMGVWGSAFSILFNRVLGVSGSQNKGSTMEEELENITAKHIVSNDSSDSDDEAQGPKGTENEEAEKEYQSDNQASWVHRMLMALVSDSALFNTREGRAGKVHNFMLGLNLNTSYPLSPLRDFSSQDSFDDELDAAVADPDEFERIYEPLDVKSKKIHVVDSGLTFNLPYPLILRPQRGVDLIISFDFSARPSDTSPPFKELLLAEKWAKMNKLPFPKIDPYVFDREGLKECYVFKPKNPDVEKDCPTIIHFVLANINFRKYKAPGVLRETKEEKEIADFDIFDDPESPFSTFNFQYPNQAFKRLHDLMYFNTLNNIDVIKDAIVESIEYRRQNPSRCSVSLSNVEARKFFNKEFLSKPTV
Summary of the method: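 Wild-type mice under 1.5% isoflurane first received unlabelled blocking agent, 2 mg/kg i.v. via tail-vein catheter. Thirty minutes later they were given about 7.4 MBq of 11C-labelled test compound in ethanol/saline (1:9), ascorbic acid and Tween. MicroPET ran for 100 min. Brain time-activity curves were compared with baseline. Reconstruction used FORE/2D OSEM without attenuation or scatter correction.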

[4] = Distribution into cellular blood elements, monkey blood; format: in vitro ADME; conditions: absence of autologous plasma
Summary of the method: as §2

cPLA2α [5] = conditions: cPLA2α inhibition; ref [19] and [20]; cited from earlier work
P-gp/BCRP = assay: PET imaging in P-gp/BCRP dual knock-out mice; format: in vivo
Summary of the method: as §1

[6] = Tissue stability in rat brain homogenate; format: in vitro ADME; conditions: room temperature, 30 min
[7] = Stability in aqueous sodium phosphate buffer; format: physicochemical; conditions: sodium phosphate buffer 0.15 M, pH 7.4

Stability in buffer [7]	SMILES	Peak radioactivity in brain [1]	logD (Lipophilicity)	Bound to blood cells [2]	Effect of pretreatment with non-radioactive ligand on brain time-activity curve (cPLA2α [3])	Bound to blood cells [4]	IC50 (cPLA2α [5])	Peak radioactivity in brain (P-gp/BCRP; P-gp/BCRP dual knock-out mice, i.v. injection)	Efflux transporter (P-gp/BCRP) substrate status (P-gp/BCRP; wild type vs dual knock-out mice brain uptake)	Stability in rat brain homogenate [6]
–	CC(C)C(=O)c1cn(CC(=O)COc2ccc(Oc3ccccc3)cc2)c2ccc(C(=O)O)cc12 [[^11C]1, 3-isobutyryl-1-(2-oxo-3-(4-phenoxyphenoxy)propyl)-1H-indole-5-carboxylic acid]	0.4 SUV	2.1 ± 0.01	More than 94%	did not alter	More than 94%	0.012 µM	0.5 SUV	not efflux transporters substrates; also recorded: not a brain P-gp or BRCP efflux transporter substrate	–
99.7±0.2%	Cc1noc(-c2cn(CC(=O)COc3ccc(Oc4ccccc4)cc3)c3ccc(C(=O)O)cc23)n1 [[^11C]3, 3-(3-methyl-1,2,4-oxadiazol-5-yl)-1-(2-oxo-3-(4-phenoxyphenoxy)propyl)-1H-indole-5-carboxylic acid]	–	2.07 ± 0.02	–	–	–	0.0061 µM	–	–	–
80.3±3.4%	CCCCCCCCc1ccc(OCC(=O)Cn2cc(-c3nc(C)no3)c3cc(C(=O)O)ccc32)cc1 [[^11C]4, 3-(3-methyl-1,2,4-oxadiazol-5-yl)-1-(3-(4-octylphenoxy)-2-oxopropyl)-1H-indole-5-carboxylic acid]	–	1.94 ± 0.15	–	–	–	–	–	–	104%

SMILES	Stability in buffer [7]	Peak radioactivity in brain [1]	logD (Lipophilicity)	Bound to blood cells [2]	Effect of pretreatment with non-radioactive ligand on brain time-activity curve (cPLA2α [3])	Bound to blood cells [4]	IC50 (cPLA2α [5])	Peak radioactivity in brain (P-gp/BCRP; P-gp/BCRP dual knock-out mice, i.v. injection)	Efflux transporter (P-gp/BCRP) substrate status (P-gp/BCRP; wild type vs dual knock-out mice brain uptake)	Stability in rat brain homogenate [6]
CC(=O)c1cn(CC(=O)COc2ccc(Oc3ccc(C(F)(F)F)cc3)cc2)c2ccc(C(=O)O)cc12 [[^11C]2, 3-acetyl-1-(2-oxo-3-(4-(4-(trifluoromethyl)-phenoxy)phenoxy)propyl)-1H-indole-5-carboxylic acid]	98.4±0.2%	–	2.43 ± 0.01	–	–	–	0.01 µM	–	–	97.5%
